In data set [1] the target is T1, Lysine-specific demethylase 6B (Homo sapiens, UniProt O15054). The experiment in a line: Inhibition of recombinant human JMJD3 expressed in baculovirus infected Sf9 cells at 25 uM using biotinylated histone H3 peptide as substrate incubated for 15 mins followed by substrate addition and measured after 60 mins by AlphaScreen assay relative to control. The method in brief:
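JMJD3 demethylase activity measured by AlphaScreen with compound at 25 μM; means ± SEM, n = 3.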

A short description of data set [2]: Apparent permeability of the compound in pH 7.4 phosphate buffer solution at 0.5 mM incubated for 24 hrs under gentle shaking condition by HPLC-UV detector based PAMPA assay. Format: ADME. The gist of the method: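 Parallel artificial membrane permeability assay (PAMPA); apparent permeability (Papp) reported in cm/s.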
A general note: PAMPA measures passive passage across an artificial lipid membrane.

Data set [3] concerns A-375. The experiment in a line: Cell cycle arrest in human A375 cells assessed as accumulation at G1 phase at 20 uM incubated for 24 hrs by propidium iodide staining-based flow cytometry (reference value: 59.63%). Format: functional. The gist of the method:
(§1)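 A375 melanoma cells exposed to compound at 1, 5, 10, 20, 40, 80 or 100 μM for 24 h. Cells were collected, fixed in iced 70% ethanol for 2 h and stained with propidium iodide. Cell-cycle distribution was read by flow cytometry, n = 3. […]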
On the technique in general: A flow cytometer gives signals particle by particle.

Data set [4] deals with A-375. As to the kind of experiment: Cell cycle arrest in human A375 cells assessed as accumulation at G2/M phase at 80 uM incubated for 24 hrs by propidium iodide staining-based flow cytometry (reference value: 10.81%). It counts as functional. The gist of the method:
as §1

The subject of data set [5] is A-375. As to the kind of experiment: Cell cycle arrest in human A375 cells assessed as accumulation at G2/M phase at 100 uM incubated for 24 hrs by propidium iodide staining-based flow cytometry (reference value: 10.81%). Format: functional. The method in brief:
as §1

The subject of data set [6] is A-375. As to the kind of experiment: Cell cycle arrest in human A375 cells assessed as accumulation at G1 phase at 100 uM incubated for 24 hrs by propidium iodide staining-based flow cytometry (reference value: 59.63%). It counts as functional. The gist of the method: as §1
Data set [7] relates to A-375. The experiment in a line: Cell cycle arrest in human A375 cells assessed as accumulation at S phase at 100 uM incubated for 24 hrs by propidium iodide staining-based flow cytometry (reference value: 29.56%). Format: functional. The method in brief:
as §1

For data set [8], the system named is A-375. The experiment in a line: Cell cycle arrest in human A375 cells assessed as accumulation at S phase at 40 uM incubated for 24 hrs by propidium iodide staining-based flow cytometry (reference value: 29.56%). Format: functional. The gist of the method:
as §1

Data set [9] concerns A-375. As to the kind of experiment: Cell cycle arrest in human A375 cells assessed as accumulation at G1 phase at 80 uM incubated for 24 hrs by propidium iodide staining-based flow cytometry (reference value: 59.63%). Format: functional. The method in brief: as §1
Data set [10] has as its system A-375. The experiment in a line: Cell cycle arrest in human A375 cells assessed as accumulation at G2/M phase at 20 uM incubated for 24 hrs by propidium iodide staining-based flow cytometry (reference value: 10.81%). It counts as functional. The method in brief: as §1
Data set [11] relates to A-375. As to the kind of experiment: Cell cycle arrest in human A375 cells assessed as accumulation at S phase at 20 uM incubated for 24 hrs by propidium iodide staining-based flow cytometry (reference value: 29.56%). It counts as functional. The method in brief:
as §1

Data set [12] relates to A-375. As to the kind of experiment: Cell cycle arrest in human A375 cells assessed as accumulation at S phase at 80 uM incubated for 24 hrs by propidium iodide staining-based flow cytometry (reference value: 29.56%). It counts as functional. The method in brief: as §1
Data set [13] concerns A-375. The experiment in a line: Cell cycle arrest in human A375 cells assessed as accumulation at G2/M phase at 40 uM incubated for 24 hrs by propidium iodide staining-based flow cytometry (reference value: 10.81%). It counts as functional. The method in brief: as §1
Data set [14] has as its system A-375. The experiment in a line: Antiproliferative activity against human A375 cells incubated for 24 hrs by propidium iodide staining based flow cytometric analysis. Particulars: A-375, 24 h.
The test system of data set [15] is A-375. As to the kind of experiment: Cell cycle arrest in human A375 cells assessed as accumulation at G1 phase at 40 uM incubated for 24 hrs by propidium iodide staining-based flow cytometry (reference value: 59.63%). It counts as functional. The gist of the method: as §1
Data set [16] concerns the target T1, Lysine-specific demethylase 6B. The experiment in a line: Inhibition of JMJD3 in human A375 cells assessed as reduction in decrease of the H3K27me2 level at 100 uM incubated for 24 hrs by Western blot analysis. Format: cell-based. The method in brief: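 A375 melanoma cells treated with 100 μM compound for 4 and 24 h, then lysed and run on SDS-PAGE. Western blot on nitrocellulose was probed with anti-H3K27me2 antibody.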
In general terms: In western blotting, separated proteins are transferred to a membrane and probed.

The target is the same in data set [17]. The experiment in a line: Inhibition of recombinant human JMJD3 expressed in baculovirus infected Sf9 cells using biotinylated histone H3 peptide as substrate incubated for 15 mins followed by substrate addition and measured after 60 mins by AlphaScreen assay.
Data set [18] concerns the target Lysine-specific demethylase 6A (Homo sapiens, UniProt O15550). As to the kind of experiment: Inhibition of UTX (unknown origin) using histone H3 peptide as substrate incubated for 30 mins followed by substrate addition by AlphaScreen assay.

Active and inactive are the calls of the source. The rule behind the calls is not given here.

T1 sequence (O15054 whole entry): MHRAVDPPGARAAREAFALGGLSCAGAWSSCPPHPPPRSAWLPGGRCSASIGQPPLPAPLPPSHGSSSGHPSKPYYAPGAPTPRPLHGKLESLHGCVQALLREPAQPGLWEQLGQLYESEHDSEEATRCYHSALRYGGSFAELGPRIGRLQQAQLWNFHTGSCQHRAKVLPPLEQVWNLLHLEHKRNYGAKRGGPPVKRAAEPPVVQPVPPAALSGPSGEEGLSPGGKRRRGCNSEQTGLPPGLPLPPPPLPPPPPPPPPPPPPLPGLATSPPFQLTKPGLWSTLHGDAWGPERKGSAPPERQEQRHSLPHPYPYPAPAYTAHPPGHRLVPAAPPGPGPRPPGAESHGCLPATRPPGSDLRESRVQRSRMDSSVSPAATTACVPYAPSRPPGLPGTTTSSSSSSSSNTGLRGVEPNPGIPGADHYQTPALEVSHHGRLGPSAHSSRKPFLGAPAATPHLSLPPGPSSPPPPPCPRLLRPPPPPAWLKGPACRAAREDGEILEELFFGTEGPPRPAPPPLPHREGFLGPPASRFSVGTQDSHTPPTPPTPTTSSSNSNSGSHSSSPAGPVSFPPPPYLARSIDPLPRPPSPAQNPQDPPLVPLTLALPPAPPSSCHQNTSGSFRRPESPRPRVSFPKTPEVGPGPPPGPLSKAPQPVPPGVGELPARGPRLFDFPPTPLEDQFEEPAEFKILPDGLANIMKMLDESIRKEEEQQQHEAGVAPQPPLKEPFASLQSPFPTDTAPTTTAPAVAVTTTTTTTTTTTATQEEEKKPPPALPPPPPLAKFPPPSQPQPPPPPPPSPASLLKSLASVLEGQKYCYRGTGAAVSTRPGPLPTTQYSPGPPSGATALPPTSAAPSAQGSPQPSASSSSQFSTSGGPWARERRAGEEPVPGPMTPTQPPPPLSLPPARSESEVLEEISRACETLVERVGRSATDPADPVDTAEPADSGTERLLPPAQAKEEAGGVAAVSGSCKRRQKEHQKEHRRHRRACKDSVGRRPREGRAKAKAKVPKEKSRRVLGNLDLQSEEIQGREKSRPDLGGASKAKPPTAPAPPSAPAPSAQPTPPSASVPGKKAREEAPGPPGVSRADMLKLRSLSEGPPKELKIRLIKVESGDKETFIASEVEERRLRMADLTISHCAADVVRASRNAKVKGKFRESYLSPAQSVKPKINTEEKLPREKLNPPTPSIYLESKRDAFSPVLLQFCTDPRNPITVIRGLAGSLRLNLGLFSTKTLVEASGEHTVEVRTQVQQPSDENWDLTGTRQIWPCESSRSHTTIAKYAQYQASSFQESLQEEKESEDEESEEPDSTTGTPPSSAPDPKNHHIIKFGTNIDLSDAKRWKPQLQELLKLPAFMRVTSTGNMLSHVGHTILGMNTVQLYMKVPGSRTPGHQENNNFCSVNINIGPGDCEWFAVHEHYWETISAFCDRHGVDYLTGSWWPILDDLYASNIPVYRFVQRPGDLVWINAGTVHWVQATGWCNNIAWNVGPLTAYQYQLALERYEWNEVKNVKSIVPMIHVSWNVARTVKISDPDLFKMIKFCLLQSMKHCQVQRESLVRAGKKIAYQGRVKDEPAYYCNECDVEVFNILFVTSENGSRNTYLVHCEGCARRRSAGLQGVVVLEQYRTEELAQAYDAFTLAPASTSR
Lysine-specific demethylase 6A, sequence (O15550 whole entry): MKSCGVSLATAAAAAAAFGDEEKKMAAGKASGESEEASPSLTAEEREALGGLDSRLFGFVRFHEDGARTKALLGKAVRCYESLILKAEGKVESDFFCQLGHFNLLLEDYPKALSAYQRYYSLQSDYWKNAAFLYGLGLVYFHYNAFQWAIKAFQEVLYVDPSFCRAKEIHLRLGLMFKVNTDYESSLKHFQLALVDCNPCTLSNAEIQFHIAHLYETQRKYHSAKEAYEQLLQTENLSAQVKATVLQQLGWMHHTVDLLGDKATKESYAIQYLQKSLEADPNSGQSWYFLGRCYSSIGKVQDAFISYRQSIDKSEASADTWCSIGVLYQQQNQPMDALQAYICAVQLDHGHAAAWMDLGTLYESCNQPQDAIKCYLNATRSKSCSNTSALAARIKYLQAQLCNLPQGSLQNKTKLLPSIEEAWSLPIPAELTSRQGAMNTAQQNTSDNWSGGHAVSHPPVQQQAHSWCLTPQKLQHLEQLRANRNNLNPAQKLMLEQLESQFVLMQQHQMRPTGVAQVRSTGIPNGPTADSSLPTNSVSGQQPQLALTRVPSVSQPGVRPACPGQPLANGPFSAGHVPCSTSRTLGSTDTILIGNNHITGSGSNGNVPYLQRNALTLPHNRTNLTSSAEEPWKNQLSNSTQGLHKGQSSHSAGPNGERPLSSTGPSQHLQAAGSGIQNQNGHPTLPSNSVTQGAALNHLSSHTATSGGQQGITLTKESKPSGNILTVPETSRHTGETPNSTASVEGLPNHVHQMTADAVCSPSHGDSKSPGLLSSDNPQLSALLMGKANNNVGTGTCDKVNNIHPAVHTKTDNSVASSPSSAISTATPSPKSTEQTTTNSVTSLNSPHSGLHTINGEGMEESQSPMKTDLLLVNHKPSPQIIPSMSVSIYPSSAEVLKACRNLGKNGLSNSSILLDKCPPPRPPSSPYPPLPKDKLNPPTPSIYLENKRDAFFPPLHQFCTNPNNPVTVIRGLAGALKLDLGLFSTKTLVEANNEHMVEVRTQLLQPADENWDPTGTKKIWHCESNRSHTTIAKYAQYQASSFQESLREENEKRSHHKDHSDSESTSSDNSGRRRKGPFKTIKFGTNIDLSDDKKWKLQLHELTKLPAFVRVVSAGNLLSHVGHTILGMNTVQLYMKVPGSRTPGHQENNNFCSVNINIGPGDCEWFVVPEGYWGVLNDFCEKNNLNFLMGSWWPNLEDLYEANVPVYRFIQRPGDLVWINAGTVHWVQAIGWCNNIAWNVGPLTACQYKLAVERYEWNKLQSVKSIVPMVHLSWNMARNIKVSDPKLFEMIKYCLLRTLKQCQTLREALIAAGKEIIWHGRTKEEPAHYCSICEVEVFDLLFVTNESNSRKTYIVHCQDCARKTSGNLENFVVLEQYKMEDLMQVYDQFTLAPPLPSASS

As a reminder, the inhibition is the percentage by which the read-out fell short of the control. Turning to `O=C(O)c1ccc(O)c(-c2nc3ccccc3o2)c1`, the inhibition in [1] worked out at 27%.

For the molecule `Oc1ccccc1-c1nc2ccccc2s1`, the inhibition entry in data set [1] was “inactive”.

A word on the Papp: it is a coefficient for how fast a substance crosses the barrier. What is called IC50 is the point on the concentration scale where inhibition reaches its midpoint. In the case of `Oc1ccc(O)c(-c2nc3ccccc3o2)c1`, in data set [2], the Papp at 24 h, 500 µM was found to be 0.912 ×10⁻⁶ cm/s. Besides, the Activity in the data set on A-375 [3] worked out at 51.31%; with A-375 [4] it was 10.96%; in the data set with A-375 [5], 10%; in the data set on A-375 [6], 16.62%; in the data set with A-375 [7] it was 73.38%; in the data set with A-375 [8], 61.05%. For the same molecule, the Activity with A-375 [9] is listed as 21.92%; in the data set with A-375 [10], 1.12%; with A-375 [11] it was 47.57%; in the data set on A-375 [12] it was 67.12%; with A-375 [13] it was 14.81%; with A-375 [15], 24.14%. Moreover, in data set [1], the inhibition worked out at 90%. The figures for the IC50 (in the data set on A-375 [14]; in data set [17]; in data set [18]) were 24.7 µM, 1.2 µM and 25.7 µM, respectively. The inhibition entry in data set [16] is “Active”.

Take `Oc1c(F)cc(F)cc1-c1nc2ccccc2o1`: in data set [1], the inhibition was determined as 20%.

Regarding `Oc1ccccc1-c1nc2ccccc2o1`, the inhibition in data set [1] was 40%.

Regarding `COc1cc2c(cc1-c1nc3ccccc3o1)OCO2`, the inhibition entry in data set [1] was “inactive”.

These data come from ChEMBL document CHEMBL4433220, “Identification of the 2-Benzoxazol-2-yl-phenol Scaffold as New Hit for JMJD3 Inhibition” (ACS Med Chem Lett, 2019).
